Data on seven compounds can be found in ChEMBL document CHEMBL2151009, “Structures and mechanisms of antitumor agents: xestoquinones uncouple cellular respiration and disrupt HIF signaling in human breast tumor cells” (J Nat Prod, 2012).

Molecules are shown by their SMILES. pIC50: −log10 of the molar value. Where a name gives a salt, the structure may show the parent alone. The source made the active and inactive calls. The calls are words filed in the database; no cut-off is given here. Bounds are passed on as bounds.

The test system of experiment [1] is MDA-MB-231. The experiment can be described thus: Cytotoxicity against human MDA-MB-231 cells assessed as decrease in cell viability at 30 uM after 48 hrs by SRB assay. In kind it is functional.
For experiment [2], the system named is T47D. The experiment can be described thus: Cytotoxicity against human T47D cells assessed as decrease in cell viability at 30 uM after 48 hrs by SRB assay. In kind it is functional. (In SRB staining, fixed cells bind dye roughly in proportion to their protein.)
For experiment [3], the target named is T1, Hypoxia inducible factors; HIF-1-alpha, HIF-2-alpha (Homo sapiens, UniProt Q16665+Q99814). Put plainly: Inhibition of hypoxia-induced HIF1 activation in human T47D cells after 16 hrs by HRE3-TK-luciferase reporter gene assay. It is filed as cell-based. The procedure, abridged:
(§1)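 T47D reporter assay for HIF-1 activity. Induced by hypoxia (1% O2) or by 1,10-phenanthroline (10 μM). Compounds tested at 0.3–30 μM in half-log steps; cycloheximide 1 μM as positive control. Luciferase signal expressed as % inhibition of the induced control without compound. IC50 and 95% CI from one experiment in triplicate.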

The subject of experiment [4] is T47D. The experiment can be described thus: Cytotoxicity against human T47D cells after 48 hrs by SRB assay. In kind it is functional, cell-based. The procedure, abridged:
(§2)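 Cells from ATCC treated 48 h with compounds from DMSO stocks (final DMSO under 0.5%). IC50 and 95% CI fitted from one experiment run in triplicate.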

In experiment [5] the test system is MDA-MB-231. Put plainly: Cytotoxicity against human MDA-MB-231 cells after 48 hrs by SRB assay. It is filed as functional, cell-based. The following applies: MDA-MB-231, 48 h. The procedure, abridged: as §2
The target in experiment [6] is T1, Hypoxia inducible factors; HIF-1-alpha, HIF-2-alpha. The experiment can be described thus: Inhibition of 1,10-phenanthroline-induced HIF1 activation in human T47D cells after 16 hrs by HRE3-TK-luciferase reporter gene assay. In kind it is cell-based. The procedure, abridged:
as §1
In general terms: A reporter such as luciferase makes a cellular process visible.

Experiment [7] has the same target. Put plainly: Inhibition of HIF1-mediated VEGF production in human T47D cells under 1,10-phenanthroline-induced hypoxic condition at 10 uM after 16 hrs by ELISA. It is filed as cell-based. The procedure, abridged: (§3)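 T47D cells exposed 16 h to hypoxia (1% O2) or to 1,10-phenanthroline (10 μM), with compound at 10 μM. Secreted VEGF in conditioned medium measured by ELISA and normalized to cellular protein. Cycloheximide 10 μM as positive control; normoxic medium control included. Mean + SD of one experiment in triplicate.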
Background: An ELISA detects its analyte on a solid surface through an enzyme-linked reagent.

Experiment [8] deals with T47D. Put plainly: Decrease in mitochondrial membrane potential in human T47D cells at 10 uM after 15 to 20 mins by TMRM assay. It is filed as functional, cell-based. The procedure, abridged: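 T47D cells preloaded with TMRM, then given compound. Epifluorescence images taken before and 15–20 min after addition. Per-cell fluorescence intensity quantified; solvent control 0.26% DMSO; FCCP as reference. Groups compared by unpaired t test.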

For experiment [9], the system named is T47D. Put plainly: Effect on cellular respiration in human T47D cells assessed as increase in oxygen consumption at 10 to 30 uM. It is filed as functional. The procedure, abridged: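 Oxygen consumption of intact respiring T47D cells. Compound added in half-log increments; FCCP as reference uncoupler. Rate expressed as % of untreated control. For 10 and 30 μM: mean + SD from three independent experiments. Lower concentrations: n = 2.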

Experiment [10] concerns the target T1, Hypoxia inducible factors; HIF-1-alpha, HIF-2-alpha. The experiment can be described thus: Inhibition of HIF1-mediated VEGF production in human T47D cells under hypoxic condition at 10 uM after 16 hrs by ELISA. It is filed as cell-based. The procedure, abridged:
as §3

Regarding `C[C@@]12CCCc3coc(c31)C(=O)c1cc3c(O)ccc(OS(=O)(=O)O)c3cc12` [XESTOQUINOL SULFATE], the Activity in experiment [1] and in experiment [2] was under 5% throughout. Moreover, the IC50 in [3] and in experiment [6] was over 30 µM throughout. Also, the pIC50 in experiment [4] and in [5] was under 4.52 in each case.
Take `C[C@@]12CCCc3coc(c31)C(=O)c1cc3c(cc12)C(=O)C1=NCCS(=O)(=O)C1=C3O` [ADOCIAQUINONE A]: the inhibition entry in [7] is “Active”. For the same compound, the result in experiment [8] was inactive. Moreover, the Activity in [9] is listed as 47%. Besides, the results for the IC50 in [3] and in experiment [6] were 6.4 µM and 0.2 µM, respectively. In addition, the results for the pIC50 in [4] and in experiment [5] were 5.59 and 5.20, respectively. Further, in experiment [10], the inhibition result is “inactive”.
In the case of `C[C@@]12CCCc3coc(c31)C(=O)c1cc3c(cc12)C(=O)C=C(CO)C3=O`, the inhibition entry in experiment [7] and in [10] was “Active” in each case. Besides, the outcome in [8] was Active. Moreover, the Activity in experiment [9] is 47%. Also, the IC50 (as a rule, the concentration that gives 50% inhibition) came out at 1.7 µM in experiment [3] and 1.2 µM in experiment [6]. The pIC50 (as a rule, −log10 of the IC50, conventionally taken in molar units) in [4] is 5.44; in [5], 5.19.
Turning to `C[C@@]12CCCc3coc(c31)C(=O)c1cc3c(cc12)C(=O)C=CC3=O` [XESTOQUINONE], the inhibition result in experiment [7] and in experiment [10] was “inactive” in each case. The result in experiment [8] was inactive. The Activity in experiment [9] stood at 47%. In addition, the IC50 in experiment [3] worked out at 12.3 µM; in [6], 7.3 µM. The figures for the pIC50 in experiment [4] and in experiment [5] were 4.86 and 4.69, respectively.
For `C[C@@]12CCCc3coc(c31)C(=O)c1cc3c(cc12)C(=O)C1=C(NCCS1(=O)=O)C3=O` [ADOCIAQUINONE B], the inhibition entry in experiment [7] was “Active”. For the same compound, the IC50 came to 4.6 µM in [3] and 0.2 µM in experiment [6]. Further, the pIC50 in [4] is 5.54; in experiment [5], 5.21. In experiment [10], the inhibition entry is “inactive”.
Turning to `C[C@@]12CCCc3coc(c31)C(=O)c1cc3c(cc12)C(=O)CCC3=O`, the inhibition entry in experiment [7] and in experiment [10] was “inactive” in each case. Further, the figures for the IC50 in [3] and in [6] were 10.6 µM and 4.2 µM, respectively. Also, the pIC50 in [4] is 4.80; in [5], 4.55.
For `C[C@@]12CCCc3coc(c31)C(=O)c1cc3c(cc12)C(=O)C(CO)=CC3=O`, the inhibition entry in [7] and in [10] was “Active” throughout. The results for the IC50 in [3] and in [6] were 2.3 µM and 1.5 µM, respectively. The pIC50 in experiment [4] was 5.37; in experiment [5] it was 5.20.
